Measurements taken from paper PMC3983374 (Journal of Medicinal Chemistry, 2014).

Legend:
[1] = test system: caspase 7; assay: Activation of apoptosis; type: cell-based; details: same concentration of 5b and 1
[2] = Rate of reaction of prodrugs with 4 mM GSH; type: in vitro ADME; details: for kGSH/kGSH (mean ± SD): rate with GSH alone, normalised to itself
[3] = test system: panel of NSCLC cell lines; assay: Proliferation of panel of NSCLC cell lines; type: cell-based; details: Homo sapiens, read-out: IC50 range over panel of NSCLC cell lines
Summary of the method: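 Cell lines from ATCC were cultured per the supplier's protocol and tested by MTT assay per the kit protocol. Each concentration was run in six repeats, in at least two independent experiments. IC50 values were obtained by curve fitting.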

[4] = test system: recombinant GSTP1; assay: GSTP1-catalyzed reaction of prodrug with GSH; type: in vitro ADME; details: recombinant GSTP1 versus GSH alone
Summary of the method: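 Kinetics were run at 37 °C by UV–visible spectrophotometry in 0.1 M phosphate buffer pH 7.4 with 50 μM DTPA and 4 mM GSH, with or without 40 nM GST. Substrate (typically 10 μM) was added after buffer and enzyme reached thermal equilibrium. Absorbance was followed at 302 nm, and the rate came from a first-order exponential fit.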

[5] = test system: H1703 NSCLC cells; assay: Alkaline Comet assay; type: cell-based, human; details: H1703, 24 h treatment, 5 μM
[6] = test system: A549 NSCLC cells; assay: Cellular uptake and metabolism by LC/MS; type: in vitro ADME, human; details: A549, 10 μM, any time point from 5 min to 1 h
Summary of the method: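 A549 cells were plated in 75 cm2 flasks overnight at 37 °C, then exposed to 10 μM test compound for varying times. Cells were lysed by scraping in 10 mM HCl/acetonitrile, 5% sulfosalicylic acid was added, and samples were spun at 12000g for 15 min and filtered. Analysis was by Q-TOF LC/MS in positive ion mode: C18 column, water/acetonitrile/0.1% formic acid gradient, extracted ion chromatograms at [M+H]+, with a lysate spiked with authentic compound as reference.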

[7] = test system: A549 human lung adenocarcinoma xenografts; assay: A549 xenograft tumor growth; type: in vivo, NCr nu/nu athymic mice; details: 92 μmol/kg intravenously, 2 times a week for 4 weeks; compared to 1 or saline controls
[8] = Analysis of metabolites in resected tumors; type: in vivo, NCr nu/nu athymic mice; details: resected tumors after 92 μmol/kg i.v., 2 times a week for 4 weeks
Summary of the method: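 A549 cells, passaged at most four times in RPMI 1640 with 10% FBS, were harvested at 70–80% confluence and implanted s.c. at 5 × 10^6 cells/0.2 mL PBS into NCr nu/nu mice. At about 3 mm × 3 mm, mice were randomised into groups of 12. Test compound was given by tail vein at 92 μmol/kg in 20 μL DMSO, twice weekly for 4 weeks. Tumours were removed at euthanasia right after the last dose and frozen immediately for metabolite analysis.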

[9] = target: PARP-1 enzyme (Homo sapiens, UniProt P09874); assay: PARP-1 enzyme inhibition; type: biochemical; details: presence or absence of GSH (4 mM)/GSTP1 (40 nM)
[10] = test system: A549 lung adenocarcinoma cells; assay: Immunoblot analysis of glutathionylation, stress signaling and apoptosis; type: cell-based, human
Summary of the method: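 A549 lysates from cells treated with test compound (1 μM for the apoptosis markers) were immunoblotted for p38, eIF2α phosphorylation, CHOP, BiP, ATF4, p53 Ser15, Puma, and cleaved caspases 8, 3 and 7 and PARP. […] Blots are representative of at least three independent experiments.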

[11] = test system: A549 cells; assay: Colony forming assay; type: cell-based, human; details: A549, combination treatment of 14 and 13

PARP-1 enzyme, sequence (P09874 whole entry): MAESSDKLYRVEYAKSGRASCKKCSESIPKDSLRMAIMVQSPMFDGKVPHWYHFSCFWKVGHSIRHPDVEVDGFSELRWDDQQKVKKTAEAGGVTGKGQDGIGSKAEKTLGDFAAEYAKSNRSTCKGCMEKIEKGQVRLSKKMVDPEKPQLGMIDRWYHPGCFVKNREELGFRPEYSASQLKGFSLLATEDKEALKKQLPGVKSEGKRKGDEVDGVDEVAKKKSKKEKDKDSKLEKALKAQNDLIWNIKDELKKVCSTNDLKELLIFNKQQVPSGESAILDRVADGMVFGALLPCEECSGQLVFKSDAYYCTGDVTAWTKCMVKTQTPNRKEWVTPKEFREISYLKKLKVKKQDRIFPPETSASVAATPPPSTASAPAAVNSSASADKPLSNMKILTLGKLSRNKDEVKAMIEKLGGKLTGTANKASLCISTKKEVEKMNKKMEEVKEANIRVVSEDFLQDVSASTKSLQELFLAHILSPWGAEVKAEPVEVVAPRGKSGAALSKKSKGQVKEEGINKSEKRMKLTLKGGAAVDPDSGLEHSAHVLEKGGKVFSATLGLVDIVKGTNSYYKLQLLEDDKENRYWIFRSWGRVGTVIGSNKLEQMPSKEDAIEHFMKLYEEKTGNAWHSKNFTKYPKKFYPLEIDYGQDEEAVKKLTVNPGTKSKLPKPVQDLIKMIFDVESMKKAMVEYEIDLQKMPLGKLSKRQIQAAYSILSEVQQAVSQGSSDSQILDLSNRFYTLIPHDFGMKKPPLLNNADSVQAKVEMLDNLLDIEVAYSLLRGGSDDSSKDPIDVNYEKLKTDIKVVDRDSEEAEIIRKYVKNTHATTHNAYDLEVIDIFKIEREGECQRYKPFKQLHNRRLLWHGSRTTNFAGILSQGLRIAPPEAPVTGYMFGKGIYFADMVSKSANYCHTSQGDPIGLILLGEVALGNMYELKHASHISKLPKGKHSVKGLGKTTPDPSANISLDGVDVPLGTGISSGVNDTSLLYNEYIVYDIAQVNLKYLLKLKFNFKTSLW

| SMILES | apoptotic signal (cleaved caspase 7) [1] | kGSH/kGSH (mean ± SD) [2] | IC50 [3] [µM] | effect on tumor growth [7] | parent drug and liberated PARP-1 inhibitor in tumors [8] | also measured |
| --- | --- | --- | --- | --- | --- | --- |
| O=C(c1cc(Cc2n[nH]c(=O)c3ccccc23)ccc1F)N1CCN(C(=O)C2CC2)CC1 [Compound 1, olaparib, reference compound] | did not trigger apoptosis | – | – | – | – | – |
| CCOC(=O)N1CCN(/[N+]([O-])=N/Oc2ccc([N+](=O)[O-])cc2[N+](=O)[O-])CC1 [Compound 2, O^2-(2,4-dinitrophenyl) 1-[(4-ethoxycarbonyl)piperazin-1-yl]diazen-1-ium-1,2-diolate, reference compound] | – | 1 ± 0.001 | – | – | – | – |
| O=C(c1cccc(Cc2n[nH]c(=O)c3ccccc23)c1)N1CCN(/[N+]([O-])=N/Oc2ccc([N+](=O)[O-])cc2[N+](=O)[O-])CC1 [Compound 5a] | – | – | 3 to 20 | – | – | – |
| O=C(c1cc(Cc2n[nH]c(=O)c3ccccc23)ccc1F)N1CCN(/[N+]([O-])=N/Oc2ccc([N+](=O)[O-])cc2[N+](=O)[O-])CC1 [Compound 5b] | strong apoptotic signal | 1 ± 0.007 | 3 to 20 | reduced growth of tumors to a lesser extent | detected in some tumors | parent compound still present ([2]; 4 mM GSH, after 2 half-lives, LC/MS): 25%; enhancement of reaction with GSH when GSTP1 present [4]: over 10 fold; DNA strand break damage (Comet assay) [5]: significant DNA strand break damage; parent compound in cell lysates [6]: not detected |
| CNc1ccc(C(=O)Oc2cc(O/N=[N+](\[O-])N(C)C)c([N+](=O)[O-])cc2[N+](=O)[O-])cc1 [Compound 8, PABA/NO, reference compound] | – | 1 ± 0.003 | – | – | – | – |
| CN(C)/[N+]([O-])=N\Oc1cc(O/N=[N+](\[O-])N2CCN(C(=O)c3cc(Cc4n[nH]c(=O)c5ccccc45)ccc3F)CC2)c([N+](=O)[O-])cc1[N+](=O)[O-] [Compound 13] | – | 1 ± 0.004 | – | significant reduction of the tumor growth | detected in some tumors | PARP-1 enzyme inhibition, activated versus prodrug [9]: Activated compound is a much better PARP-1 inhibitor than the prodrug; time to caspase 8 activation ([10]; A549, 1 μM): ≤ 6 h; time to detection of glutathione attached to protein ([10]; A549, nonreducing immunoblot): ≤ 1 h; time to activation of stress kinase p38 ([10]; A549, phosphorylation persisted for 8 h): ≤ 15 min; cytotoxicity in combination with 14 [11]: enhanced toxicity |
